In ChEMBL document CHEMBL4184148 (Bioorg Med Chem Lett, 2017):

Experiments:
[1] = biological target: Serine/threonine-protein kinase PLK2 (Homo sapiens) (UniProt Q9NYY3); test: Binding affinity to wild-type human partial length PLK2 (H58 to F354 residues) expressed in HEK293 cells at 1 uM by Kinomescan method relative to control; type: cell-based
[2] = biological target: Uncharacterized serine/threonine-protein kinase SBK3 (Homo sapiens) (UniProt P0C264); test: Binding affinity to wild-type human partial length SgK110 (L22 to R329 residues) expressed in Escherichia coli BL21 at 1 uM by Kinomescan method relative to control
[3] = biological target: Ephrin type-A receptor 4 (Homo sapiens) (UniProt P54764); test: Binding affinity to wild-type human partial length EPHA4 (T601 to R897 residues) expressed in Escherichia coli BL21 at 1 uM by Kinomescan method relative to control
[4] = test system: Epidermal growth factor receptor (Homo sapiens), P00533 [G719S]; test: Binding affinity to human partial length EGFR G719S mutant (R669 to V1011 residues) expressed in Escherichia coli BL21 at 1 uM by Kinomescan method relative to control
[5] = biological target: Tyrosine-protein kinase ITK/TSK (Homo sapiens) (UniProt Q08881); test: Binding affinity to wild-type human partial length ITK (R335 to L620 residues) expressed in Escherichia coli BL21 at 1 uM by Kinomescan method relative to control
[6] = biological target: SRSF protein kinase 3 (Homo sapiens) (UniProt Q9UPE1); test: Binding affinity to wild-type human partial length SRPK3 (P41 to P567 residues) expressed in Escherichia coli BL21 at 1 uM by Kinomescan method relative to control
Chain of SRSF protein kinase 3 (Homo sapiens) (Q9UPE1 whole entry, the tested form may be a part): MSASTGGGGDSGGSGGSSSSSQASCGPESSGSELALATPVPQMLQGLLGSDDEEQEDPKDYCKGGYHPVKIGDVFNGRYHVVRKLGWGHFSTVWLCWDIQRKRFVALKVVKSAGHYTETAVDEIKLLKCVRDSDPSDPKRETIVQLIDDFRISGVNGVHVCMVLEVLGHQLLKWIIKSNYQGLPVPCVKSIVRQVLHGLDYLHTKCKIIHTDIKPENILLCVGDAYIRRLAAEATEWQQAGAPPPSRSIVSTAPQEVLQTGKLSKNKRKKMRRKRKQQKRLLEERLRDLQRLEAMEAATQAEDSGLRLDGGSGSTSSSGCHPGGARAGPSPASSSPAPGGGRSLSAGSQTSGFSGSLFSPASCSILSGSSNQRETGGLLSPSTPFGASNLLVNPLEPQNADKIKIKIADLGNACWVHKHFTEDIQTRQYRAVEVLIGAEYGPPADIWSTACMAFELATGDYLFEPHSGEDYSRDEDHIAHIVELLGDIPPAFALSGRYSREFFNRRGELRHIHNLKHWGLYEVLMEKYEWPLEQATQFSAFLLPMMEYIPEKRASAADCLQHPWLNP

[7] = biological target: MAP/microtubule affinity-regulating kinase 3 (Homo sapiens) (UniProt P27448); test: Binding affinity to wild-type human full length MARK3 (M1 to L729 residues) expressed in Escherichia coli BL21 at 1 uM by Kinomescan method relative to control
Outline: (§1)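 Run as one kinome-wide competition binding panel with each compound at a single fixed concentration. Results were plotted as a kinome-wide selectivity map.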

[8] = biological target: G protein-coupled receptor kinase 4 (Homo sapiens) (UniProt P32298); test: Binding affinity to wild-type human full length GRK4 (M1 to C578 residues) expressed in Escherichia coli BL21 at 1 uM by Kinomescan method relative to control; outline: as §1
[9] = biological target: Proto-oncogene tyrosine-protein kinase receptor Ret (Homo sapiens) (UniProt P07949); test: Binding affinity to wild-type human partial length RET (E713 to D1014 residues) expressed in Escherichia coli BL21 at 1 uM by Kinomescan method relative to control
Chain of Proto-oncogene tyrosine-protein kinase receptor Ret (Homo sapiens) (P07949 whole entry, the tested form may be a part): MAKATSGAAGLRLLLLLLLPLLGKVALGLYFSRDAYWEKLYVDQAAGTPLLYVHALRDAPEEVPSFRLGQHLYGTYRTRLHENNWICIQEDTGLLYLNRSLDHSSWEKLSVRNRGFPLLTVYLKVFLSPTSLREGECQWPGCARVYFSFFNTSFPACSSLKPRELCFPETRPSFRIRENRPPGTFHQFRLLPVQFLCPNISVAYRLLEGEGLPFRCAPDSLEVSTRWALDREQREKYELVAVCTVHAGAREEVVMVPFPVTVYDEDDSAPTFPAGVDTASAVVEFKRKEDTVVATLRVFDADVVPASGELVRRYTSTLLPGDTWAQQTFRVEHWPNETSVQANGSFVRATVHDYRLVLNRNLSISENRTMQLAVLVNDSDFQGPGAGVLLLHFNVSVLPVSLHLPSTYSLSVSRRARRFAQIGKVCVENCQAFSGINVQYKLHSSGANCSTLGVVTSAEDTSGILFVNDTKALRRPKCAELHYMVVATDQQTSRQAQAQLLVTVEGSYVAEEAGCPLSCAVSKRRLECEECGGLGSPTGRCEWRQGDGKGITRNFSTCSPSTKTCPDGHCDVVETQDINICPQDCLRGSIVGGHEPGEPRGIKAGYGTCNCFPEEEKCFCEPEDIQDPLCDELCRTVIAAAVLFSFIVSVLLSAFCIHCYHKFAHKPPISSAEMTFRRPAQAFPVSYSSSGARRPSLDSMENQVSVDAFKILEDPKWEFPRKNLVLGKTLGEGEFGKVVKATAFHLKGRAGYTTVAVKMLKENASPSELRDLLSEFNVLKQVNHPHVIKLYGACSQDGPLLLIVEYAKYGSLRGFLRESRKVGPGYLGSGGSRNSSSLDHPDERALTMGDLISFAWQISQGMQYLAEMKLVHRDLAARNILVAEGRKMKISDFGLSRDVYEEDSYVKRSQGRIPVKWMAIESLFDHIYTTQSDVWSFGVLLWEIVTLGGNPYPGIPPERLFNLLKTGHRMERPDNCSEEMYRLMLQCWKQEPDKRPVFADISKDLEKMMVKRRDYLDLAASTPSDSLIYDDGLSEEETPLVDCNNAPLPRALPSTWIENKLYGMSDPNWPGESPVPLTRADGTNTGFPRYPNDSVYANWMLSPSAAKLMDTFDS

[10] = biological target: Cyclin-dependent kinase 11B (Homo sapiens) (UniProt P21127); test: Binding affinity to wild-type human partial length CDC2L1 (P353 to G692 residues) expressed in Escherichia coli BL21 at 1 uM by Kinomescan method relative to control
[11] = biological target: Inhibitor of nuclear factor kappa-B kinase subunit beta (Homo sapiens) (UniProt O14920); test: Binding affinity to wild-type human full length IKK-beta (M1 to S756 residues) expressed in HEK293 cells at 1 uM by Kinomescan method relative to control; type: cell-based; outline: as §1
[12] = biological target: Cyclin-dependent kinase 9 (Homo sapiens) (UniProt P50750); test: Binding affinity to wild-type human full length CDK9 (M1 to F372 residues) expressed in Escherichia coli BL21 at 1 uM by Kinomescan method relative to control; outline: as §1
[13] = biological target: Phosphorylase b kinase gamma catalytic chain, skeletal muscle/heart isoform (Homo sapiens) (UniProt Q16816); test: Binding affinity to wild-type human full length PHKG1 (M1 to Y387 residues) expressed in Escherichia coli BL21 at 1 uM by Kinomescan method relative to control
Outline: (§2)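 Kinome-wide competition binding panel run by an outside provider, with each compound tested at a single concentration. Activity is read against the kinase panel.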

Aurora kinase B = Aurora kinase B (Homo sapiens, UniProt Q96GD4); test: Binding affinity to wild-type human partial length AURKB (D25 to A303 residues) expressed in HEK293 cells at 1 uM by Kinomescan method relative to control; type: cell-based
Chain of Aurora kinase B (Q96GD4 whole entry, the tested form may be a part): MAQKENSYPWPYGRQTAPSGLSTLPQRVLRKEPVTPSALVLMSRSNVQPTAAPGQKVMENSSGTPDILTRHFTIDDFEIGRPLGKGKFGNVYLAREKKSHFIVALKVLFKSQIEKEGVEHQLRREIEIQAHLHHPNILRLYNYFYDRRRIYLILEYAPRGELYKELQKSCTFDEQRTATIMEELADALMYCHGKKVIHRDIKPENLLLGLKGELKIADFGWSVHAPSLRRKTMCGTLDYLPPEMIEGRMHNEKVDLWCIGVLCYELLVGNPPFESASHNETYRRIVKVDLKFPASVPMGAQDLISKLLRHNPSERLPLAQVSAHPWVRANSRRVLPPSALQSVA

[14] = biological target: LIM domain kinase 1 (Homo sapiens) (UniProt P53667); test: Binding affinity to wild-type human full length LIMK1 (M1 to D647 residues) expressed in Escherichia coli BL21 at 1 uM by Kinomescan method relative to control; outline: as §1
Chain of LIM domain kinase 1 (Homo sapiens) (P53667 whole entry, looked up, the tested form may be a part): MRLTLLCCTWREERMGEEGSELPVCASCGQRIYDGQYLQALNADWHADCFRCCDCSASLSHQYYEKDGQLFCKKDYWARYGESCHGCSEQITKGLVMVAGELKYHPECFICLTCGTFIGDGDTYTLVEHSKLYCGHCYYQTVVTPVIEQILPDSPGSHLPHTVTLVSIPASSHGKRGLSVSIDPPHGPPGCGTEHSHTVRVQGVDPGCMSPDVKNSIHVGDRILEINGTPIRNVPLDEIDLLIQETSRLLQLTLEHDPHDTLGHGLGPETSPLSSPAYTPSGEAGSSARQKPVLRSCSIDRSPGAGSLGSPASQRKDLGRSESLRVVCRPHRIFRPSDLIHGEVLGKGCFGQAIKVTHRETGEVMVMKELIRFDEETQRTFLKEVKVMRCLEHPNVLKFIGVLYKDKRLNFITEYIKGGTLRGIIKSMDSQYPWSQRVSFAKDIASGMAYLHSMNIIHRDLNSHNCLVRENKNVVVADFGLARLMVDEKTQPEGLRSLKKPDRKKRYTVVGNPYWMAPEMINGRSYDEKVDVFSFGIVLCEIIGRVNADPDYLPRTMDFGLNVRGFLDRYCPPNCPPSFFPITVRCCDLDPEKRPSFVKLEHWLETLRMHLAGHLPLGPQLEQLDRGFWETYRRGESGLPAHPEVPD

[15] = biological target: Dual specificity mitogen-activated protein kinase kinase 4 (Homo sapiens) (UniProt P45985); test: Binding affinity to wild-type human partial length MEK4 (S84 to D399 residues) expressed in HEK293 cells at 1 uM by Kinomescan method relative to control; type: cell-based
[16] = biological target: Mast/stem cell growth factor receptor Kit (Homo sapiens) (UniProt P10721); test: Binding affinity to wild-type human partial length autoinhibited KIT (Y545 to D952 residues) expressed in HEK293 cells at 1 uM by Kinomescan method relative to control; type: cell-based; design: scale not given: the % may be the effect or the level left
[17] = biological target: MAP kinase-interacting serine/threonine-protein kinase 2 (Homo sapiens) (UniProt Q9HBH9); test: Binding affinity to wild-type human partial length MKNK2 (G63 to S388 residues) expressed in HEK293 cells at 1 uM by Kinomescan method relative to control; type: cell-based
Chain of MAP kinase-interacting serine/threonine-protein kinase 2 (Homo sapiens) (Q9HBH9 whole entry, looked up, the tested form may be a part): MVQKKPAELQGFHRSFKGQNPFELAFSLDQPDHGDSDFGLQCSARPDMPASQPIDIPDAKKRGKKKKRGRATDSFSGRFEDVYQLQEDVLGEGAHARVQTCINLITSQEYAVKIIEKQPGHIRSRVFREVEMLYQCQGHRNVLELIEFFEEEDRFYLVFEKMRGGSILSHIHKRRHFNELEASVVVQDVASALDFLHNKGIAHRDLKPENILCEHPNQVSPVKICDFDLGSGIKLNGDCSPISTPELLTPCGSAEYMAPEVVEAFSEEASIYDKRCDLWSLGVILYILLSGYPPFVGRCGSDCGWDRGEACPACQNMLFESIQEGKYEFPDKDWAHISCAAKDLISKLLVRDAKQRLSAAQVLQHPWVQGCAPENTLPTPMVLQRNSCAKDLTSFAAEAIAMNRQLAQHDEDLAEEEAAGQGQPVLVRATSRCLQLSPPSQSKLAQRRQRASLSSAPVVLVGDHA

[18] = test system: Proto-oncogene tyrosine-protein kinase receptor Ret (Homo sapiens), P07949 [V804L]; test: Binding affinity to human partial length RET V804L mutant (E713 to D1014 residues) expressed in Escherichia coli BL21 at 1 uM by Kinomescan method relative to control
Chain of Proto-oncogene tyrosine-protein kinase receptor Ret (Homo sapiens), P07949 [V804L] (P07949 whole entry V804L, the tested form may be a part): as the sequence (P07949 whole entry, the tested form may be a part) above, with V804L counted along it

[19] = biological target: Serine/threonine-protein kinase PAK 6 (Homo sapiens) (UniProt Q9NQU5); test: Binding affinity to wild-type human partial length PAK6 (N298 to C681 residues) expressed in Escherichia coli BL21 at 1 uM by Kinomescan method relative to control
[20] = biological target: Serine/threonine-protein kinase Chk2 (Homo sapiens) (UniProt O96017); test: Binding affinity to wild-type human partial length CHEK2 (S253 to E574 residues) expressed in Escherichia coli BL21 at 1 uM by Kinomescan method relative to control
[21] = biological target: Misshapen-like kinase 1 (Homo sapiens) (UniProt Q8N4C8); test: Binding affinity to wild-type human partial length MINK (M1 to K312 residues) expressed in HEK293 cells at 1 uM by Kinomescan method relative to control; type: cell-based
Chain of Misshapen-like kinase 1 (Homo sapiens) (Q8N4C8 whole entry, looked up, the tested form may be a part): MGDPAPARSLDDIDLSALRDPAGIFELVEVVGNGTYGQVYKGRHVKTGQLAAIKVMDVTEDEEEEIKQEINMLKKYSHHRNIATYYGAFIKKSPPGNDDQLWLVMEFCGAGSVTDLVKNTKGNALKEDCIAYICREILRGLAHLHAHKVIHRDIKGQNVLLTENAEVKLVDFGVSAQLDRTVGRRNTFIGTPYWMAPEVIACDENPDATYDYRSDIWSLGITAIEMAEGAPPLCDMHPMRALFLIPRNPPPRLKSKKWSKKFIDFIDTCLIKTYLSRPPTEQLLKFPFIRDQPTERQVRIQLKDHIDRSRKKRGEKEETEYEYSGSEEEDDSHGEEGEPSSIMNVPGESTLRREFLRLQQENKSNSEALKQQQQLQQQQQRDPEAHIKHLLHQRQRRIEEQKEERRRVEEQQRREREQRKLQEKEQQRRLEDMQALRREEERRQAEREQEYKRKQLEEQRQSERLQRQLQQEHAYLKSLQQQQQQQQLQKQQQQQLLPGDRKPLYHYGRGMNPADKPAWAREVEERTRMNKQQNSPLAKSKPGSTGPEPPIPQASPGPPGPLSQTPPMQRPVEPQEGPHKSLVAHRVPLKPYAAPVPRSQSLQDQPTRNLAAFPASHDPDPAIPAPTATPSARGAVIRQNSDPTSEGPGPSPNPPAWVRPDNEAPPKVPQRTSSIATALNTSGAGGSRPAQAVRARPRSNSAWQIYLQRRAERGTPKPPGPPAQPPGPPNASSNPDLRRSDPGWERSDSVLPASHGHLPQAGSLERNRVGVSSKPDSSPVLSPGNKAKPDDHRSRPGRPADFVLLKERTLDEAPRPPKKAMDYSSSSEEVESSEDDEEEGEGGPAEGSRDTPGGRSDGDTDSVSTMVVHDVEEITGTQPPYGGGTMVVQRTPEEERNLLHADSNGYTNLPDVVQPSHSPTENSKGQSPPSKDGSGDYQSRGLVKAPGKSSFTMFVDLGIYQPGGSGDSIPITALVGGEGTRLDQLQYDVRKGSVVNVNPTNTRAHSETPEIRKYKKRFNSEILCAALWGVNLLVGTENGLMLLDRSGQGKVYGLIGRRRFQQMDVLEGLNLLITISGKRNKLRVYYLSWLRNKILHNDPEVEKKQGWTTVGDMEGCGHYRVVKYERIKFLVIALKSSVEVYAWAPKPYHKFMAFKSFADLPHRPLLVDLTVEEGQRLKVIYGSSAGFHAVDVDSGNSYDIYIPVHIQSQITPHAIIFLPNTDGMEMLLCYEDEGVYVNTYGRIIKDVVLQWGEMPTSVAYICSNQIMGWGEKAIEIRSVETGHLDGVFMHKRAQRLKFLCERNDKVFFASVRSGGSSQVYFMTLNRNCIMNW

[22] = biological target: Serine/threonine-protein kinase Nek7 (Homo sapiens) (UniProt Q8TDX7); test: Binding affinity to wild-type human full length NEK7 (M1 to S302 residues) expressed in Escherichia coli BL21 at 1 uM by Kinomescan method relative to control; outline: as §2
[23] = biological target: Serine/threonine-protein kinase 25 (Homo sapiens) (UniProt O00506); test: Binding affinity to wild-type human partial length YSK1 (V14 to H295 residues) expressed in Escherichia coli BL21 at 1 uM by Kinomescan method relative to control
[24] = biological target: Casein kinase I isoform alpha (Homo sapiens) (UniProt P48729); test: Binding affinity to wild-type human partial length CSNK1A1 (M1 to L450 residues) expressed in HEK293 cells at 1 uM by Kinomescan method relative to control; type: cell-based
Chain of Casein kinase I isoform alpha (Homo sapiens) (P48729 2-337 limits assumed): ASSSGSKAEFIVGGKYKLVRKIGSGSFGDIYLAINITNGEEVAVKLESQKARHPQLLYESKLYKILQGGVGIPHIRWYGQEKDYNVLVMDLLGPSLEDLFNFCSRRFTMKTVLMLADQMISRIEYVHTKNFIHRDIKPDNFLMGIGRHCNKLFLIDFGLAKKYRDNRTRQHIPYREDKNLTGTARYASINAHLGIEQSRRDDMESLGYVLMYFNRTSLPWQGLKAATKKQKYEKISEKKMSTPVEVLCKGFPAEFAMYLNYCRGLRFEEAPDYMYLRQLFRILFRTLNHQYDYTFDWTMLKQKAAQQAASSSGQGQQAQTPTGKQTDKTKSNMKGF

SMILES	Activity [1] [%]	Activity [2] [%]	Activity [3] [%]	Activity [4] [%]	Activity [5] [%]	Activity [6] [%]	Activity [7] [%]	Activity [8] [%]	Activity [9] [%]	Activity [10] [%]	Activity [11] [%]	Activity [12] [%]	Activity [13] [%]	Activity (Aurora kinase B) [%]	Activity [14] [%]	Activity [15] [%]	Activity [16] [%]	Activity [17] [%]	Activity [18] [%]	Activity [19] [%]	also measured
CCC(=O)Nc1ccc(C(=O)Nc2ccc(Nc3ncc4c(n3)N(C)c3ccc(C)cc3C(=O)N4C)cc2)cc1	74	70	97	93	76	100	95	100	88	100	95	97	88	1.9	70	88	90	84	63	94	Activity [20]: 95%; Activity [21]: 65%; Activity [22]: 95%; Activity [23]: 100%; Activity [24]: 58%
C=CC(=O)Nc1ccc(C(=O)Nc2ccc(Nc3ncc4c(n3)N(C)c3ccc(C)cc3C(=O)N4C)cc2)cc1	90	93	93	100	94	100	80	97	86	97	97	97	99	1.8	100	100	96	66	84	91	Activity [20]: 97%; Activity [21]: 98%; Activity [22]: 100%; Activity [23]: 87%; Activity [24]: 86%
